Assay results of several laboratories.
Lines come from different studies, so protocols differ.
Read-out: cell growth or viability

For `CCn1c(=O)c(-c2ccc(-c3cncs3)cc2Cl)cc2cnc(Nc3ccc(N4CCN(C)CC4)cc3)nc21`, the IC50 was 3030 nM (BXPC-3; MTT; 24 h).
`CCC[C@H](Nc1nc(-c2ccc(NC(=O)NCC)c(OC)c2)ncc1C)c1cccnc1` has an IC50 of 37.1 nM (BXPC-3; fluorescence; 72 h).
The IC50 of `Cc1cnc(NC2CCOCC2)nc1-n1cnc(C(=O)NC(CN)c2cc(F)cc(Cl)c2)c1` (centres unmarked) is reported as 300 nM (U-2973; MTS).
`CC[C@]1(O)C[C@H]2CN(CCc3c([nH]c4ccccc34)[C@@](C(=O)OC)(c3cc4c(cc3OC)N(C=O)[C@H]3[C@@](O)(C(=O)OC)[C@H](OC(C)=O)[C@]5(CC)C=CCN6CC[C@]43[C@@H]65)C2)C1` gave an IC50 of 2 nM (BXPC-3; fluorescence; 72 h).
`COc1cc([C@@H]2c3cc4c(cc3[C@@H](O[C@@H]3O[C@@H]5CO[C@@H](C)O[C@H]5[C@H](O)[C@H]3O)[C@H]3COC(=O)[C@H]23)OCO4)cc(OC)c1O` gave an IC50 of 1300 nM (DLD-1; fluorescence; 48 h).
`Cc1nc(NC(=O)N2CCC[C@H]2C(N)=O)sc1-c1ccnc(C(C)(C)C(F)(F)F)c1` has an IC50 of 154 nM (SW48; ATP luminescence; 96 h).
For `CC(C)C[C@H](NC(=O)[C@H](Cc1ccccc1)NC(=O)c1cnccn1)B(O)O`, the IC50 was 68 nM (BEN; ATP luminescence).
For `C=C(C)C(=O)Nc1ccc(-c2c(-c3ccc(Oc4nccc(C)n4)c(F)c3)c3c(N)ncnc3n2C)cc1`, the IC50 was 9.96 nM (MFE-296; ATP luminescence; 96 h).
`CC(C)n1ncnc1-c1cn2c(n1)-c1ccc(O[C@@H](C)C(N)=O)cc1OCC2` has an IC50 of 21 nM (SW48; ATP luminescence; 96 h).
For `CN(C)CCCN1c2ccccc2Sc2ccc(Cl)cc21`, the IC50 was 26000 nM (human Hepatocyte).
The IC50 of `COc1cc(Nc2nccc(-c3cnn4nc(OC)ccc34)n2)cc(C(F)(F)F)c1` is reported as 470 nM (NCI-H838; ATP luminescence).
`C[C@H]1[C@H](C)CC[C@]2(C(=O)O)CC[C@]3(C)C(=CC[C@@H]4[C@@]5(C)CC[C@H](O)C(C)(C)[C@@H]5CC[C@]43C)[C@H]12` gave an IC50 of 13000 nM (DLD-1; 48 h).
With `C[C@H](NC(=O)c1cccc2ccccc12)C(=O)Nc1ccccc1Oc1ccccc1` the IC50 was 3000 nM (SK-N-FI).
For `Nc1ccn([C@@H]2O[C@H](CO)[C@@H](O)C2(F)F)c(=O)n1`, the IC50 was 28 nM (BXPC-3; MTT).
